Source: PubChem BioAssay
A selection: hits, their analogues and other compounds. The true share with any hit is near 3.1%.
KCNQ1 act: potentiators or activators of human KCNQ1 potassium channel; CHO-K1 KCNQ1, thallium flux FluxOR fluorescence; active compounds read high; AID 2648; P51787; B-score at 10 µM; 0.35% of 310,000 active;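 active = fluorescence ratio B-score, a plate-corrected score, at least three library SD, with initial intensity B-score within 5 SD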
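assay system = CHO-K1 cells stably expressing KCNQ1 | medium = assay buffer, equal DMSO in all wells | timing = 37 °C overnight plating, 90-min dark dye load, 20-min compound pretreatment | measured by = kinetic FluxOR thallium fluorescence, 10-s 1-Hz baseline, 110-s post-stimulus read | measure = fluorescence change relative to baseline, converted to B score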
hERG protect: hERG (human) protection from proarrhythmic block | Q12809 | CHO-hERG, FluxOR thallium flux, dofetilide IC70 present | AID 1511 | 0.51% of 310,000 active | activation (rescue from dofetilide block), less the hit threshold, % at 10 µM;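 active = activation above the mean of controls blocked by dofetilide plus 5 SD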;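 note: thallium influx through hERG after potassium depolarization seen as dye fluorescence rise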
Target sequence (Q12809 whole entry, looked up): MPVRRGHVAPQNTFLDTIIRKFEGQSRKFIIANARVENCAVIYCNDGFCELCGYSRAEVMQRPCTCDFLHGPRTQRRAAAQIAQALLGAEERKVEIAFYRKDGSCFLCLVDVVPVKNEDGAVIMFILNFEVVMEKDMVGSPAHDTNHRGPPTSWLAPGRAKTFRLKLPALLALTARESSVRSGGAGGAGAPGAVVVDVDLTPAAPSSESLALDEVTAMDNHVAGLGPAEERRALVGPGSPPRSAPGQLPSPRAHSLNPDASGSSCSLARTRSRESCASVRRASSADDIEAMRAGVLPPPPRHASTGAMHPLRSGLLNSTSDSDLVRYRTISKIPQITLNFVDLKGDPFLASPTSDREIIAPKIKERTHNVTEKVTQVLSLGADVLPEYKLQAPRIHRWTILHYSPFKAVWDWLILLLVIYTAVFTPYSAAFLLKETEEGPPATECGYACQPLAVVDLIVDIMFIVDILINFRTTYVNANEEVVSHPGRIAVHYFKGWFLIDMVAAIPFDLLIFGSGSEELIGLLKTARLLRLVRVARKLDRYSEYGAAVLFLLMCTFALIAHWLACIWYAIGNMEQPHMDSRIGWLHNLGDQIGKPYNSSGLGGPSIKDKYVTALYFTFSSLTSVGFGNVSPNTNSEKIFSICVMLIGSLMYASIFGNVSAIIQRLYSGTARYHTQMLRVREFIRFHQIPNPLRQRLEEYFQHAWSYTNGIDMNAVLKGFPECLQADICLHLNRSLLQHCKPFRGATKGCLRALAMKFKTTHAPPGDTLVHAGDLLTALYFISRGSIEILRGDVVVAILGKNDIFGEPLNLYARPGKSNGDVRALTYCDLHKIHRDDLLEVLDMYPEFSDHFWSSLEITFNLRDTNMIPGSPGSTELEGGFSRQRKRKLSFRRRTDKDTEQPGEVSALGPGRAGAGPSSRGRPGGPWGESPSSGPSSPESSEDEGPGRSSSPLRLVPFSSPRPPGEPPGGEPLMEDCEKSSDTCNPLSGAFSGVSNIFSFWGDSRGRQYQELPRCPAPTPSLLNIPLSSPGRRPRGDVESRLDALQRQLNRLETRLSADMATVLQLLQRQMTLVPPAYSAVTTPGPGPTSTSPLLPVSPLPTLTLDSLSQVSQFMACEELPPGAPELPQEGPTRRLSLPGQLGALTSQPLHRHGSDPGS
KCNK3 block: human KCNK3 channel inhibition, primary screen; O14649; CHO-KCNK3 thallium flux, FluxOR fluorescence; active compounds read low; B-score at 10 µM; 0.84% of 340,000 active; AID 602410;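 active = B-score under library mean minus 4 SD, starting fluorescence ratio at most library mean plus 5 SD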;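 note: more negative B-score means stronger inhibition of thallium flux through KCNK3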
KCNK9 block: blocks the human KCNK9 two-pore domain potassium channel. HEK293 KCNK9, FluxOR thallium flux fluorescence; active compounds read low. AID 488922. B-score at 10 µM. Q9NPC2. 1.2% of 310,000 active;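 active = ratio B-score over 3 SD below the library mean, with starting fluorescence within 5 SD of its mean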;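 note: negative B-score means less thallium flux so channel inhibition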
KCNQ1 block: inhibitors of human KCNQ1 potassium channel. P51787. CHO-K1 KCNQ1, FluxOR thallium flux fluorescence; active compounds read high. B-score at 10 µM. 1.3% of 310,000 active. AID 2642;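 active = compounds whose thallium flux B-score, printed positive for inhibition, exceeds three library SD while starting fluorescence stays within three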;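 note: channel opened by potassium depolarization with thallium stimulus after 20 min compound exposure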
KCNK9 inh conf: confirmation of human KCNK9 potassium channel inhibitors; 43% of 4,900 active; HEK293 KCNK9 cells, FluxOR thallium flux fluorescence; inhibition, % at 10 µM; AID 492992; shares compounds with KCNK9 block;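 active = thallium signal inhibited by more than 5 SD of the compound-free buffer control wells, on both duplicate plates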;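 note: 0% = assay buffer control wells without compound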
Kir21 sel: mouse Kir2.1 off-target activity of KCNK9 modulators; shares compounds with KCNK9 block; Kir2.1 cells, FluxOR thallium flux fluorescence; inhibition, % at 10 µM; 4% of 4,900 active;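 active = thallium signal drop more than 5 SD beyond the mean of the no-compound control wells, seen in both duplicate plates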;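 note: signal is fluorescence rise after thallium addition divided by baseline fluorescence; plate controls were assay buffer only for no effect and full block by chlorpromazine control for full effect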
HEK293 Tl ctr: second check of KCNK9 modulator effects in non-induced HEK293 cells. shares compounds with KCNK9 block. FluxOR thallium flux. inhibition, % at 10 µM. 40% of 4,900 active;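 active = thallium signal drop beyond 5 SD of the untreated control mean, on both duplicate plates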;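 note: plate controls were buffer only IC0 wells for no effect and SID17386958 at its maximal inhibitory level for full effect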
* = called active by the depositor; i = inactive; · = no result given.

SMILES	KCNQ1 act	hERG protect	KCNK3 block	KCNK9 block	KCNQ1 block	KCNK9 inh conf	Kir21 sel	HEK293 Tl ctr
COc1cc(/C=C/C(=O)OCC(=O)N(C)CC(=O)Nc2ccc(F)cc2)ccc1OC(F)F	·	·	i	·	·	·	·	·
CN(N=Nc1ccc([N+](=O)[O-])cc1)c1ccccc1	i	-11.1	i	i	i	·	·	·
Cc1ccc(NC(=S)NNC(=O)c2cccc([N+](=O)[O-])c2)cc1Cl	i	-14.4	i	i	8*	i	i	i
COc1ccc(CC(=O)Nc2ccncc2Cl)cc1	i	-8.7	i	i	i	·	·	·
COc1ccc(CC(=O)Nc2cc(S(C)(=O)=O)ccc2Cl)cc1S(=O)(=O)N1CCOCC1	·	·	i	·	·	·	·	·
COC(=O)c1ccccc1S(=O)(=O)NNC(=O)C12CC3CC(CC(C3)C1)C2	·	·	i	·	·	·	·	·
Oc1ccc(Br)cc1/C=N/n1c(-c2ccccc2)n[nH]c1=S	i	-11.6	i	i	i	·	·	·
O=C1/C(=C/c2ccccn2)SC(=S)N1Nc1ncc(C(F)(F)F)cc1Cl	·	·	i	·	·	·	·	·
O=[N+]([O-])c1c(C(Cl)Cl)nn(-c2ccc(Cl)cc2)c1N1CCCCC1	i	-6.0	i	i	i	i	i	i
CCOC(=O)/C(=N\Nc1ccccc1Cl)N1CCN(c2ccccc2OC)CC1	i	-11.4	i	-10*	i	32.0%*	i	29.0%*
COc1cccc(OCCn2cccc2/C=C2/C(=N)N3OC(C)=CC3=NC2=O)c1	i	-7.7	i	i	i	·	·	·
COc1ccc(S(=O)(=O)Nc2cccc(S(=O)(=O)N3CCCCCC3)c2)cc1	i	-14.9	i	-8.17*	i	41.5%*	i	28.0%*
CCOC(=O)C(NC(=O)c1ccccc1Cl)(Nc1ccc(C(F)(F)F)cc1)C(F)(F)F (centres undefined)	i	-7.0	i	-11.6*	i	66.0%*	i	42.5%*
COC(=O)c1cc(-c2ccc(S(=O)(=O)N3CCCC3)cc2)c(C(F)(F)F)s1	i	-10.9	i	i	i	·	·	·
O=C(NC1CCCCCC1)c1cc(S(=O)(=O)N2CCC3(CC2)OCCO3)ccc1F	i	-9.0	i	i	i	i	i	i
CCOc1ccc(N(CC(=O)N2CCOCC2)S(=O)(=O)c2ccc(Cl)cc2)cc1	i	-4.8	i	i	i	·	·	·
CC(C)(C)C(=O)Nc1ccccc1C(=O)OCC(=O)c1ccc2c(c1)OCCO2	i	-0.7	i	-18.4*	i	62.0%*	i	32.0%*
CSc1nc(N(C)CCO)c2sc3nc(-c4ccco4)c4c(c3c2n1)CCC4	i	-5.0	i	i	i	·	·	·
CCCCCCCCCCn1c2c(c(=N)c3c1CCC3)CCC2	i	57.7*	i	-18*	6*	63.0%*	85.5%*	25.5%*
Cc1[nH]n(-c2ccccc2)c(=O)c1C(C[N+](=O)[O-])c1ccc(Br)cc1 (centres undefined)	i	-11.1	i	i	i	·	·	·
COc1ccc(OCc2cc(C(=O)N3CCN(C4CCCC4)CC3)no2)c(Cl)c1	i	-14.0	i	i	i	i	i	i
COc1ccc(-c2nn(-c3ccccc3)cc2C(=O)NC2CCCCC2C)cc1 (centres undefined)	i	-9.4	i	i	i	·	·	·
O=C(Nc1ccc(Cl)cc1Cl)NC1CCCC1	i	-12.7	i	i	i	·	·	·
CCCc1[nH]nc2c1C1(CCN(C(=O)OCc3ccccc3)CC1)C(C#N)=C(N)O2	i	-8.8	i	-9.69*	i	32.5%*	i	i
Cc1csc(NC(=O)c2ccc(Cn3nc(C)c(Br)c3C)o2)n1	i	-23.2	i	i	i	·	·	·
